A selection: hits, their analogues and other compounds. The true share with any hit is near 4.2%.
OX1R antag-1 = antagonists of human orexin 1 receptor (OX1R). Orexin/Hypocretin receptor type 1 (Homo sapiens), O43613. OX1R-expressing cells, FRET antagonist read-out. inhibition, % at 6.6 µM. hit rate 1.8% among 330,000. AID 485270, 2010; in the data active means inhibition mostly above about 38%, no sharp cut-off; inactive means mostly below about 40%;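 further: 0% = agonist challenge alone and 100% = reference antagonist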
GalR3 antag = GalR3 antagonists in HEK293 cells, primary screen, cell-based, fluorescence readout. hit rate 0.44% among 360,000. inhibition, % at 3 µM. HEK293 GalR3-CNG cAMP membrane potential fluorescence; galR3 body fused to GalR1 C-terminus. AID 651719, 2012;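 active means inhibition above the screen-wide average plus 3 SD, cut at about 13% in these data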;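 further: forskolin and galanin both at EC90 stimulate the cells; cAMP rise reported by CNG channel membrane potential dye signal; 0% = forskolin plus galanin with DMSO and 100% = forskolin alone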
Target sequence (O60755 1-299 limits assumed): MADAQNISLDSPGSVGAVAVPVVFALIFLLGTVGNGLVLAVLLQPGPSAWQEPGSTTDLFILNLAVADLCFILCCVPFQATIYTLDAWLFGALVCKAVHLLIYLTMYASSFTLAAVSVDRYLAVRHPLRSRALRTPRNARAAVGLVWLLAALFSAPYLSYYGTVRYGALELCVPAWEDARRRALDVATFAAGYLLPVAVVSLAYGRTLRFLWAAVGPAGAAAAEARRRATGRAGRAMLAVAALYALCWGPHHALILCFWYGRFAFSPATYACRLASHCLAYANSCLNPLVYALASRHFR
CHO parental Ca = ATP-evoked calcium signal inhibitors, parental CHO, primary screen, counter-screen for OX1R antagonist project, cell-based, fluorescence, Fluo-8 calcium dye; parental CHO-K1, ATP-induced calcium, Fluo-8 fluorescence; hit rate 0.63% among 330,000; inhibition, % at 5.6 µM;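 active means inhibition above that plate's mean sample inhibition plus 3 SD, cut at about 26% in these data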;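 further: 0% = ATP-challenged DMSO wells and 100% = DMSO wells without ATP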
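Test system: untransfected parental CHO cell line. Compound: one dose, 5.6 µM nominal. Detection: intracellular calcium via Fluo-8 no-wash fluorescent dye. Measure: % inhibition. Benchmarks: ATP-challenged DMSO wells low, unchallenged DMSO wells high.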
OX1R antag-2 = OX1R (HCRTR1) antagonists, primary screen, fluorescence, CHO/OX1R cells, Fluo-8 calcium, orexin A. Fluo-8 calcium fluorescence. Orexin/Hypocretin receptor type 1 (Homo sapiens), O43613. hit rate 0.43% among 330,000. inhibition, % at 5 µM;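 active means inhibition above its plate's threshold, mean inhibition of all tested compounds on the plate plus 3 SD, cut at about 37% in these data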;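 further: 0% = orexin A challenge wells and 100% = SB-334867-A antagonist wells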
TAAR1 antag = human TAAR1 antagonists, primary screen, Fluo-8 calcium fluorescence, CHO RD-HGA16 cells | Trace amine-associated receptor 1 (Homo sapiens), Q96RJ0 | antagonist | inhibition, % at 3 µM | hit rate 1.5% among 360,000 | AID 624466, 2012;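 active means inhibition above a per-plate cutoff, the mean inhibition of test compounds on that plate plus 3 SD, cut at about 49% in these data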;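 further: 0% = DMSO plus EC80 beta-PEA response and 100% = DMSO alone without agonist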
Target sequence (Q96RJ0 whole entry, looked up): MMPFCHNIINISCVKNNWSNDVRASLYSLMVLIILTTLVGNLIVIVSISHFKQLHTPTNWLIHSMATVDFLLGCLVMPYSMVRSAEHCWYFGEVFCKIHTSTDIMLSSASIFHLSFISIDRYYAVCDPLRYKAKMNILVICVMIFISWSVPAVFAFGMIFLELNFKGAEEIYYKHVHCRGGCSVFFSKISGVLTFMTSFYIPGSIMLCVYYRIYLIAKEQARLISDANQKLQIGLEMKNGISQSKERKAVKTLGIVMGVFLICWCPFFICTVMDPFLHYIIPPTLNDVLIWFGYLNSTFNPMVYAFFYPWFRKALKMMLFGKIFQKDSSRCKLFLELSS
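Test system – hTAAR1-expressing CHO RD-HGA16 cells, Gα16-coupled · Also added – β-PEA at EC80 concentration, post-compound challenge · Compound – 3 µM, single point · Incubation – dye loading 75 min at 37 °C, then 30 min room temperature · Measured by – Fluo-8 intracellular calcium dye fluorescence, real-time kinetic reads · Benchmarks – vehicle and agonist controls · Replicates – singlicate, one well per test compound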
TAAR1 ag = human TAAR1 agonists, primary screen, Fluo-8 calcium fluorescence, CHO RD-HGA16 cells; Trace amine-associated receptor 1 (Homo sapiens), Q96RJ0; vehicle wells 0%, saturating PEA agonist 100%; activation, % at 3 µM; hit rate 0.99% among 360,000; AID 624467, 2012;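 active means activation above the mean activation of all test compounds in the run plus 3 SD, cut at about 38% in these data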
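Assay system: CHO-derived RD-HGA16 cells with stable Gα16 and human TAAR1; timing: 17-24 h seeding, 75 min 37 °C dye, 30 min RT; read-out: % activation from peak over basal fluorescence ratio, DMSO-to-PEA scaled; measured by: kinetic Fluo-8 calcium fluorescence; benchmarks: low control DMSO, high control PEA (EC100); doses: 3 µM single concentration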
* marks the source's active call; other numbers are inactive results; . = not tested or not shown.

SMILES | OX1R antag-1 | GalR3 antag | CHO parental Ca | OX1R antag-2 | TAAR1 antag | TAAR1 ag
COC(=O)c1[nH]c2ccccc2c1NC(=O)CNC1CCCCC1 | 23 | -2 | -19 | -34 | 61* | 21
Cc1ccsc1C(=O)OCC(=O)Nc1sccc1C(N)=O | 47 | -5 | -11 | -20 | 24 | 42*
Cc1nn2c(-c3ccccc3)nnc2c2ccccc12 | 64* | -6 | -18 | -13 | 6 | -1
CC(=O)c1ccc(NC(=O)c2ccc3nc(-c4ccco4)c(-c4ccco4)nc3c2)cc1 | 36 | . | -2 | -29 | . | .
c1ccc(-c2csc3ncnc(NCC4COc5ccccc5O4)c23)cc1 (stereo unspecified) | 40 | 88* | 79* | 18 | 39 | 0
COC(=O)c1c(C)[nH]c(C(=O)COC(=O)Cn2cc(C(F)(F)F)ccc2=O)c1C | . | 1 | . | . | 9 | 3
COc1ccc(CC(=O)Nc2cc(S(=O)(=O)N3CCCCC3)ccc2C)cc1 | . | -3 | . | . | -22 | 0
CC(=O)c1cccc(NC(=O)c2ccc(NC(=O)CCS(=O)(=O)c3cccs3)cc2)c1 | 4 | -9 | -18 | -20 | 52* | 8
CCCN(CC(=O)Nc1ccccc1C)C(=O)Cc1coc2cc(C)ccc12 | 14 | -1 | -18 | -17 | -37 | 0
COc1cc(CNCCc2ccccc2)cc(Cl)c1OCc1ccccc1 | 5 | -5 | 27 | -17 | 39 | 40*
Cc1cc(NC(=O)CSc2nc3ccsc3c(=O)n2NC(=O)c2ccccc2)no1 | 9 | -3 | -10 | -23 | 13 | 2
O=C(CSc1nc2ccccc2o1)N1CCN(C(=O)c2ccco2)CC1 | 18 | -7 | 1 | -17 | 11 | 1
COc1cc(NC(=O)CCNC(=O)Cn2cnc3ccccc3c2=O)cc(OC)c1OC | 4 | -1 | -5 | 4 | 8 | 6
COc1ccccc1CNc1nc(NCCOc2ccccc2Cl)c2sccc2n1 | . | -7 | . | . | 34 | 3
O=C(CCCN1C(=O)C(c2ccccc2)Oc2cccnc21)NCc1ccc(F)cc1 (stereo unspecified) | 12 | -1 | -18 | -22 | -27 | 1
O=C(Nc1cccc2ccccc12)c1cn(-c2ccccc2)nc1-c1cccs1 | 10 | . | -14 | 7 | . | .
Cc1sc2ncnc(N3CCC(C(=O)NNC(=O)COc4ccccc4Cl)CC3)c2c1C | 26 | -1 | -5 | 10 | 43 | 11
CN(C)c1ccc(/C=C/c2cccc[n+]2[O-])cc1 | 28 | -1 | 3 | 0 | -6 | 1
O=[N+]([O-])c1ccc(-c2csc(N3CCc4ccccc4C3)n2)cc1 | 3 | 3 | -6 | -19 | -2 | 40*
COc1ccc(C2=NS(=O)(=O)N(C)C(C(=O)Nc3ccc(C(C)=O)cc3)=C2)cc1OC | 3 | 1 | 21 | -3 | 53* | 12
CC(NC(=O)CC1Nc2ccccc2NC1=O)c1ccccc1 (stereo unspecified) | 33 | 8 | -14 | -18 | 1 | 20
CCC1CCCCN1C(=O)COC(=O)c1cc(=O)[nH]c2ccccc12 (stereo unspecified) | 25* | -6 | -19 | 1 | 0 | 8
CN1CCN(Cn2cc(/C=C/C(=O)c3ccccc3)c3ccccc32)CC1 | 40* | . | -13 | 14 | . | .
N#Cc1c(C(F)(F)F)cc(-c2ccccc2)n(N)c1=O | 3 | -8 | 2 | 2 | -6 | 0
COc1ccc(Nc2ccncc2[N+](=O)[O-])cc1 | 41* | 2 | 3 | -13 | 13 | 3
SMILES | OX1R antag-1 | GalR3 antag | CHO parental Ca | OX1R antag-2 | TAAR1 antag | TAAR1 ag
CCCCOc1ccc(OCCSc2nc3ccccc3n2CC(=O)O)cc1 | 16 | -10 | -9 | 8 | 1 | -2
CCCCn1c(N)c(N(CC)C(=O)c2cccc(S(=O)(=O)N3CCCc4ccccc43)c2)c(=O)[nH]c1=O | 9 | 3 | -20 | -13 | 5 | 1
Cn1c(N)c(C(=O)CSc2nnnn2-c2ccccc2)c(=O)n(C)c1=O | 5 | 0 | 2 | -1 | -18 | 0
c1ccc2c(CCNc3ncnc4nc[nH]c34)cccc2c1 | 22 | -7 | 34* | 28 | 67* | 25
CC(C)(C)OC(=O)N1CCCC(C(=O)Nc2cccc(C(=O)NCCCc3ccccc3)c2)C1 (stereo unspecified) | . | 0 | . | . | 49* | 10
CN1CCN(C(=S)Nc2ccc(Cl)c(Cl)c2)CC1 | 9 | 3 | 16 | 3 | 6 | 8
CCOC(=O)c1c(C)[nH]c(C(=O)COC(=O)C(C)N2C(=O)C3CCCCC3C2=O)c1C (stereo unspecified) | 15 | -6 | -14 | -4 | 51* | 22
COc1ccc(-c2cc(C(=O)OC3CCOC3=O)c3ccccc3n2)cc1 (stereo unspecified) | 53* | 3 | -12 | 9 | 53* | 5
Cc1cc(/C=C2\SC(=S)N(C)C2=O)c(C)n1-c1ccccc1O | 34 | -5 | 36* | 52* | 44 | 6
CC(=O)Nc1cccc(NC(=O)CSc2nnc3ccc(-c4ccncc4)nn23)c1 | 67* | -1 | 1 | -12 | -30 | 2
CCCSc1cc(NCCOC(=O)CCC)c([N+](=O)[O-])c2nonc12 | 66* | 3 | -9 | -12 | -19 | 0
CCN(Cc1ccccc1)c1ccc(/C=N/N=C(N)N)cc1 | 3 | -7 | -7 | -27 | -12 | 2
O=S(=O)(Nc1ccc(-c2nc3cccnc3s2)cc1)c1cccs1 | -1 | . | 24 | -4 | -5 | 2
COc1nc(N)c(S(=O)(=O)c2ccccc2C)cc1C#N | 4 | -9 | -12 | -11 | 12 | 10
